Consider 45 sequences from the EternaBench riboswitch data.

Data set [1] concerns MS2 coat protein. Nature of the data set: apparent Kd, MS2 coat protein; higher = weaker binding; RNA-MaP array; tryptophan 2.4 mM where present. In short, it runs like this: (§1)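 In 100 mM Tris-HCl pH 7.5, 80 mM KCl, 4 mM MgCl2, BSA, DTT, yeast tRNA and Tween-20, SNAP-549-labelled MS2 coat protein was titrated from 0.7 or 1.5 nM, doubling to 3 µM, over designs transcribed by stalled E. coli RNA polymerase on Illumina sequencing-chip clusters. This was done first without ligand, then with ligand held constant. After green signal was normalised to red-channel RNA signal and control-cluster median Fmax, the apparent Kd was taken as the median of filtered per-cluster binding-curve fits.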

Data set [2] has as its system MS2 coat protein. The data set can be described thus: apparent Kd, MS2 coat protein; higher = weaker binding; RNA-MaP array; theophylline 2 mM where present. In short, it runs like this: as §1
The mark [3] stands for this setting: designed as: ON switch for tryptophan, no ligand.
Where [4] appears, read: ligand present: tryptophan, designed as: ON switch for tryptophan.
Where [5] appears, read: designed as: OFF switch for tryptophan, no ligand.
[6] abbreviates: ligand present: tryptophan, designed as: OFF switch for tryptophan.
[7] abbreviates: designed as: ON switch for theophylline, no ligand.
Where [8] appears, read: ligand present: theophylline, designed as: ON switch for theophylline.
The mark [9] stands for this setting: designed as: OFF switch for theophylline, no ligand.
[10] abbreviates: ligand present: theophylline, designed as: OFF switch for theophylline.

Take “AGCCACUCGAGUGAUCCUCACGAGUGGCUACGAGGACCGGUACGGCCGCCACUCGAAUUAACAUGAGGAUCACCCAUGUAAUAAU”: the apparent Kd – broadly, the concentration giving half-maximal binding under the conditions of the assay – in the data set on MS2 coat protein [1] (setting [3]) was 152 nM; in the data set with MS2 coat protein [1] (setting [4]), 39.6 nM.
Consider “AUAAGCUGUACCGGAAUAUCCUCAUGUAUACGAGGACCGGUACGGCCGCCACUCGAUAACAUGAGGAUCACCCAUGUAAUAAUAA”, for which the “apparent Kd” value in the data set with MS2 coat protein [1] (setting [5]) and in the data set with MS2 coat protein [1] (setting [6]) was 11.2 nM each time.
For the sequence “GCGUUCUCUGCGGCCGCCACUCAAGGAGCUACAUAGCUCCUAGACAUGAGGAUCACCCAUGUGGCGAGGACCGGGUAGAUCCUUA”, the entries for the “apparent Kd” value with MS2 coat protein [1] (setting [3]) and in the data set on MS2 coat protein [1] (setting [4]) were 202 nM and 168 nM, respectively.
The corresponding values for “GCAUCCUAGUCGGCCGCCACUGGUACGAACACCUUCACCCGUGUGCACAUGAGGAUCACCCAUGUUAGGACCGGGACUAGGAUGC” are 8.2 nM and 7.99 nM.
Turning to “UAUCGUCAGACGGCCGCCACUAGAACAUGAGGAUCACCCAUGUACCCGGUCCAUUCCUCAUUAACUAGGACCGGGUCUGACGAAU”, the “apparent Kd” value with MS2 coat protein [1] (setting [5]) was found to be 125 nM; in the data set with MS2 coat protein [1] (setting [6]) it was 30.2 nM.
Take “ACAUGAGGAUCACCCAUGUGCAUCACCCGACGAGGACCGGUACGGCCGCCACUCGGGUAUAUAUUUACAUCGGGUGAUUUUACGU”: the figures for the “apparent Kd” value in the data set on MS2 coat protein [1] (setting [3]) and with MS2 coat protein [1] (setting [4]) were 22.8 nM and 21 nM, respectively.
For the sequence “ACGGAGAUGUCGGCCGCCACUGAACUCAUGUUCAACAUGAGGAUCACCCAUGUACCUUAGUUUAUCAGGACCGGGACAUAUACGA”, the “apparent Kd” value with MS2 coat protein [1] (setting [5]) worked out at 116 nM; in the data set on MS2 coat protein [1] (setting [6]) it was 48.1 nM.
For “AGUAUUGGAAACAGUACUAGUGAUCCGGUCCGAGGACCGGUACGGCCGCCACUCGAUUUAAAUAAACAUGAGGAUCACCCAUGUA”, in that order: 13.8 nM and 25.2 nM.
Consider “UUAGAUAUGACAGAUACCAGCGUGUUGUAGAACAUGAGGAUCACCCAUGUAGUGAUCGUGCGCCCUUGGCAGCUGGUAUGUUUGG”, for which the “apparent Kd” value in the data set with MS2 coat protein [2] (setting [7]) was determined as 280 nM; in the data set on MS2 coat protein [2] (setting [8]) it was 881 nM.
With “GGGAAAGAAUGUGAUACCAGAGAACCGGUCUCCAUCAAUAUACAUGAGGAUCACCCAUGUCUCCCUUGGCAGCACCAUCAUCAAA”, the “apparent Kd” value was determined as 23.1 nM with MS2 coat protein [2] (setting [9]) and 75.8 nM in the data set on MS2 coat protein [2] (setting [10]).
Regarding “AUAAGUAAUGUUACGUGUUUAAUUGCAGAUACCAGACUAUACGUUGUCCCUUGGCAGCUGAAUUACAUGAGGAUCACCCAUGUUG”, the “apparent Kd” value was found to be 25.9 nM in the data set with MS2 coat protein [2] (setting [9]) and 25 nM with MS2 coat protein [2] (setting [10]).
The corresponding values for “AAGCUGCCAAGAAGGUGAUCCAAAUGUGAUACCAGCUAGGAAACUAGCCCUUGGCAGCACAUGAGGAUCACCCAUGUAAUAAUAA” are 60.8 nM and 182 nM.
As for “AGAUAACAUGGUUUAAUAAGAUAAACUGAUACCAGUGUAUAUAAUCACCCUUGGCAGCAGCAACAUGAGGAUCACCCAUGUAAUA”, the “apparent Kd” value was 17 nM with MS2 coat protein [2] (setting [7]) and 21.6 nM in the data set with MS2 coat protein [2] (setting [8]).
The corresponding values for “AGAUCUUUCGAAAGAAGGAUCUUGUCUGAUACCAGAGACGAAAGUCUCCCUUGGCAGCAGUGCCAACAUGAGGAUCACCCAUGUA” are 20.1 nM and 21.4 nM.
For “AAACGUUGCUCAGAUACCAGACAUGAGGAUCACCCAUGUACCAAGGUAACCGAAAGGCAUGUCCCUUGGCAGCUGAGCAACGAAA”, the “apparent Kd” value stood at 12.8 nM with MS2 coat protein [2] (setting [9]) and 262 nM in the data set on MS2 coat protein [2] (setting [10]).
For “GGGAAUGAACGUGAUACCAGAGAUCCGGUCUCCGUCACUCUACAUGAGGAUCACCCAUGUCUCCCUUGGCAGCACCGUCAUCGGG”, in that order: 34.4 nM and 61 nM.
For “UCUUUCUAUUGUGAUACCAGACGUACAUGAGGAUCACCCAUGUUUCAUUCUUGUUUUAAAGUCCCUUGGCAGCACUAUUUGUUCG”, in that order: 16.3 nM and 13.2 nM.
As for “AAAGGCGGGCAGGAUACCAGCGCUAACAUGAGGAUCACCCAUGUACAAAUAAUAACAUGGUGCCCUUGGCAGCCUGGGCGUCUGC”, the “apparent Kd” value in the data set with MS2 coat protein [2] (setting [7]) worked out at 56 nM; in the data set with MS2 coat protein [2] (setting [8]) it was 285 nM.
The corresponding values for “AUGUCGUUGAAUACAGCGGCAUGGUGUGAUACCAGAAUGAUCAAAUUCCCUUGGCAGCAUCACAUGAGGAUCACCCAUGUUAAGG” are 38.3 nM and 52 nM.
As to “AGCGACAUGCGUGAUACCAGCUACAUGAGGAUCACCCAUGUACGUCAGUAAUGACUGUGUAGCCCUUGGCAGCAUAAUGCAUGUC”, the “apparent Kd” value came out at 34.4 nM in the data set on MS2 coat protein [2] (setting [9]) and 67.2 nM in the data set on MS2 coat protein [2] (setting [10]).
The corresponding values for “AGCUCAUAGAGUGAUACCAGACUACAUGAGGAUCACCCAUGUUUCUUUUGGUUAUCAUGUGUCCCUUGGCAGCACAAGAAGAGCA” are 13.4 nM and 114 nM.
As for “AAACGUUGCUGCGAUACCAGACAUGAGGAUCACCCAUGUACCAAGAAAACGUACAUAAAUGUCCCUUGGCAGCGCAGCAACGAAA”, the “apparent Kd” value with MS2 coat protein [2] (setting [9]) worked out at 582 nM; with MS2 coat protein [2] (setting [10]), 1110 nM.
For “AAACAUUGCUGCGAUACCAGACAUGAGGAUCACCCAUGUACCAAGGUAAGAAAAUAACAUGUCCCUUGGCAGCGCAGCAAUGAAA”, in that order: 16.4 nM and 418 nM.
Consider “GAUAGUUGAUGGGAUACCAGCGUGCACAUGAGGAUCACCCAUGUGGUUCGUGUACGACGGCGCCCUUGGCAGCCCAUAUUGUGUA”, for which the “apparent Kd” value in the data set on MS2 coat protein [2] (setting [7]) stood at 151 nM; with MS2 coat protein [2] (setting [8]), 18.9 nM.
“ACAUGAGGAUCACCCAUGUCACGGCACGAUACCAGCUGAUGCGGUGGCCCUUGGCAGCGUGACGUUUGGUCCCGCGGAUGACGGG”: the “apparent Kd” value with MS2 coat protein [2] (setting [7]) stood at 40.8 nM; in the data set with MS2 coat protein [2] (setting [8]) it was 16.8 nM.
For “UGUAACAUGAGGAUCACCCAUGUAAGUGAUACCAGAUAAGUAGUAGUCCCUUGGCAGCAUAUUGGGCGAGUGUAUAGUCUAUACG”, in that order: 50.4 nM and 61.1 nM.
The corresponding values for “GUCCUAGCGAUCGCUCGCUAGGACGCGGAUACCAGCGAGGUCCAUCGCCCUUGGCAGCCGAACAUGAGGAUCACCCAUGUCGGUA” are 9.59 nM and 14.9 nM.
For “UGUAACAUGAGGAUCACCCAUGUGAGUGAUACCAGACUAGUAUUAGUCCCUUGGCAGCACGCUGGGCGAGUGUAUAGUCUAUGCG”, in that order: 85.9 nM and 84.9 nM.
Consider “UGACAUUGCUCAGAUACCAGACAUGAGGAUCACCCAUGUACCAAGGUACGAAAAUAACAUGUCCCUUGGCAGCUGAGCAAUGUCU”, for which the figures for the “apparent Kd” value in the data set with MS2 coat protein [2] (setting [9]) and in the data set with MS2 coat protein [2] (setting [10]) were 13.6 nM and 251 nM, respectively.
The corresponding values for “AGCGACAUGCAUGAUACCAGCUACAUGAGGAUCACCCAUGUACGUCAGUAAUGACUGUGUAGCCCUUGGCAGCAUAAAGCAUGUC” are 28.8 nM and 56.7 nM.
For “AGUCUAUGAAGAGAUACCAGUGAGAGACAUAGACAUGAGGAUCACCCAUGUGACAUGAAGCACCCUUGGCAGCUCAACGAGCUCA”, the “apparent Kd” value stood at 42.8 nM in the data set with MS2 coat protein [2] (setting [7]) and 16.1 nM in the data set with MS2 coat protein [2] (setting [8]).
The corresponding values for “AUAAAUAAAACCGAUACCAGCCUUAUACAUGAGGAUCACCCAUGUUAUGCUUCCUUUUUUGGCCCUUGGCAGCGGAAAUGGGUAA” are 83.3 nM and 40.8 nM.
The corresponding values for “GGUGGGACUUGUGAUACCAGCCUAAUUCGAAUCGAAUUGCACAUGAGGAUCACCCAUGUCGGCCCUUGGCAGCAUGAGUAUUUAU” are 287 nM and 20.4 nM.
For “ACACAUGAGGAUCACCCAUGUUGCAUAGAUACCAGAUAACGUGAGAUCCCUUGGCAGCUAACUGCAUGAACUUGACAUGCAUCAU”, in that order: 42.4 nM and 136 nM.
With “GCUGUAAGUGCAGAUACCAGCAUGUUAUAUUUCUAAUGACAUGAGGAUCACCCAUGUAAAUGCCCUUGGCAGCUGCACUUACAGC”, the “apparent Kd” value in the data set with MS2 coat protein [2] (setting [7]) came out at 18.9 nM; with MS2 coat protein [2] (setting [8]), 18.8 nM.
For the sequence “AGCCCUGUGCUAGAUACCAGCUACAUGAGGAUCACCCAUGUGCGUCAGAAAUGACUGUGUAGCCCUUGGCAGCUACUCGCAUGUA”, the figures for the “apparent Kd” value in the data set on MS2 coat protein [2] (setting [9]) and in the data set with MS2 coat protein [2] (setting [10]) were 14.5 nM and 26 nM, respectively.
The corresponding values for “ACAUGAGGAUCACCCAUGUUCCUCGCCGAUACCAGUGAAGAAUUACGCCCUUGGCAGCGGAAAGAGUGUUUUGGAGAUGAGGUAC” are 72.6 nM and 108 nM.
The corresponding values for “AUAACAUGAGGAUCACCCAUGUAAGCAGAUACCAGCUAGGAAACUAGCCCUUGGCAGCUGCAUUCCUCAUGUAGGUAUCUGCUAA” are 15.8 nM and 62.5 nM.
For “ACGAACUGUAGUGAUACCAGACGUACAUGAGGAUCACCCAUGUUGUAAACAUGGUUAAUAGUCCCUUGGCAGCACAGUUAGUUCG”, in that order: 347 nM and 531 nM.
Turning to “GACCUUGCGGGCGCCCGCAAGGUCGCGGAUACCAGCGAGGUCCAUCGCCCUUGGCAGCCGAACAUGAGGAUCACCCAUGUCGGUU”, the “apparent Kd” value in the data set on MS2 coat protein [2] (setting [7]) amounted to 10.9 nM; in the data set with MS2 coat protein [2] (setting [8]) it was 11.8 nM.
For “GAUAGUUGAAGGGAUACCAGCCUGGACAUGAGGAUCACCCAUGUAGCGUGUUUGAAACUGGGCCCUUGGCAGCCCAUAUUGUGUA”, in that order: 15.9 nM and 14.6 nM.
Consider “ACAUGAGGAUCACCCAUGUGGCGUCUUGAUACCAGACCCGCACUAGUCCCUUGGCAGCAACUACGUGAGGGUCGCCCAUGUGUAG”, for which the “apparent Kd” value was found to be 35.9 nM in the data set on MS2 coat protein [2] (setting [9]) and 46.8 nM in the data set on MS2 coat protein [2] (setting [10]).
The corresponding values for “UAUUUUGUGAUGGAUACCAGCAGAGAAAACGUUUAUCCUAACAUGAGGAUCACCCAUGUAUGCCCUUGGCAGCUGUUGUGGGAUA” are 30.8 nM and 36.1 nM.
“AGACAUGAGGAUCACCCAUGUAGUAUGGAUACCAGAUGUAGAUUAGUCCCUUGGCAGCUGUGGUGAAGUGAUGCAUUGCUCCUAG”: the figures for the “apparent Kd” value in the data set with MS2 coat protein [2] (setting [9]) and in the data set with MS2 coat protein [2] (setting [10]) were 23.4 nM and 25.9 nM, respectively.
Regarding “AGAUGACACAGUGGAUAGCAAGAUGCCGAUACCAGCUAGGAAACUAGCCCUUGGCAGCGGUACAUGAGGAUCACCCAUGUAUCCU”, the “apparent Kd” value with MS2 coat protein [2] (setting [9]) worked out at 12.2 nM; in the data set on MS2 coat protein [2] (setting [10]), 58.7 nM.
